Key:
Triticum aestivum = test: Toxicity in Triticum aestivum (wheat) plant assessed as inhibition at 150 g/hectare; type: organism-based; settings: in vivo
Procedure, shortened: (§1)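 For crop selectivity, conventional crop varieties were planted in 12 cm diameter plots and given a postemergence treatment at 150 g ai/ha. Injury was scored as percent inhibition, with 0–10% classed as safe to the crop.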

Brassica napus = test: Toxicity in Brassica napus (oilseed rape) assessed as inhibition at 150 g/hectare; type: functional; procedure, shortened: as §1
Gossypium hirsutum = test: Toxicity in Gossypium hirsutum (cotton) plant assessed as inhibition at 150 g/hectare; type: organism-based; settings: in vivo; procedure, shortened: as §1
Glycine max = test: Toxicity in Glycine max (soybean) plant assessed as inhibition at 150 g/hectare; type: organism-based; settings: in vivo; procedure, shortened: as §1
Zea mays = test: Toxicity in Zea mays (maize) plant assessed as inhibition at 150 g/hectare; type: organism-based; settings: in vivo; procedure, shortened: as §1
Oryza sativa = test: Toxicity in Oryza sativa (rice) plant assessed as inhibition at 150 g/hectare; type: organism-based; settings: in vivo; procedure, shortened: as §1
Brassica juncea [1] = test: Post-emergence herbicidal activity against Brassica juncea assessed as inhibition at 75 g/hectare by green house assay; type: functional
Chenopodium album [2] = test: Post-emergence herbicidal activity against Chenopodium album assessed as inhibition at 75 g/hectare by green house assay; type: functional
[3] = tested on: Brassica rapa subsp. oleifera; test: Post-emergence herbicidal activity against Brassica rapa subsp. oleifera assessed as inhibition at 75 g/hectare by green house assay; type: functional
Brassica oleracea [4] = test: Post-emergence herbicidal activity against Brassica oleracea assessed as inhibition at 75 g/hectare by green house assay; type: functional
Pontederia vaginalis [5] = test: Post-emergence herbicidal activity against Monochoria vaginalis assessed as inhibition at 75 g/hectare by green house assay; type: functional
Ammannia baccifera [6] = test: Post-emergence herbicidal activity against Ammannia baccifera assessed as inhibition at 75 g/hectare by green house assay; type: functional
Radish [7] = test: Post-emergence herbicidal activity against Raphanus sativus (radish) assessed as inhibition at 75 g/hectare by green house assay; type: functional
Ipomoea nil [8] = test: Post-emergence herbicidal activity against Ipomoea nil (Japanese morning glory) assessed as inhibition at 75 g/hectare by green house assay; type: functional
[9] = tested on: Brassica rapa subsp. chinensis; test: Post-emergence herbicidal activity against Brassica rapa subsp. chinensis assessed as inhibition at 75 g/hectare by green house assay; type: functional
Amaranthus retroflexus [10] = test: Post-emergence herbicidal activity against Amaranthus retroflexus assessed as inhibition at 75 g/hectare by green house assay; type: functional
Brassica juncea [11] = test: Post-emergence herbicidal activity against Brassica juncea assessed as inhibition at 150 g/hectare by green house assay; type: functional
Chenopodium album [12] = test: Post-emergence herbicidal activity against Chenopodium album assessed as inhibition at 150 g/hectare by green house assay; type: functional
[13] = tested on: Brassica rapa subsp. oleifera; test: Post-emergence herbicidal activity against Brassica rapa subsp. oleifera assessed as inhibition at 150 g/hectare by green house assay; type: functional
Brassica oleracea [14] = test: Post-emergence herbicidal activity against Brassica oleracea assessed as inhibition at 150 g/hectare by green house assay; type: functional
Pontederia vaginalis [15] = test: Post-emergence herbicidal activity against Monochoria vaginalis assessed as inhibition at 150 g/hectare by green house assay; type: functional
Ammannia baccifera [16] = test: Post-emergence herbicidal activity against Ammannia baccifera assessed as inhibition at 150 g/hectare by green house assay; type: functional
Radish [17] = test: Post-emergence herbicidal activity against Raphanus sativus (radish) assessed as inhibition at 150 g/hectare by green house assay; type: functional
Ipomoea nil [18] = test: Post-emergence herbicidal activity against Ipomoea nil (Japanese morning glory) assessed as inhibition at 150 g/hectare by green house assay; type: functional
Amaranthus retroflexus [19] = test: Post-emergence herbicidal activity against Amaranthus retroflexus assessed as inhibition at 150 g/hectare by green house assay; type: functional
[20] = tested on: Brassica rapa subsp. chinensis; test: Post-emergence herbicidal activity against Brassica rapa subsp. chinensis assessed as inhibition at 150 g/hectare by green house assay; type: functional
Eclipta prostrata [21] = test: Post-emergence herbicidal activity against Eclipta prostrata assessed as inhibition at 75 g/hectare treated at two-leaf stage by green house assay; type: functional
Procedure, shortened: (§2)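 Greenhouse postemergence spray of diluted formulation solutions onto broadleaf weeds at the two-leaf stage. Primary screen at 150 g ai/ha, with selected compounds retested at 75 and 37.5 g ai/ha. Abutilon was tested at 150 g ai/ha only. Read-out is percent herbicidal damage relative to an untreated control.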

Eclipta prostrata [22] = test: Post-emergence herbicidal activity against Eclipta prostrata assessed as inhibition at 37.5 g/hectare treated at two-leaf stage by green house assay; type: functional; procedure, shortened: as §2
Amaranthus retroflexus [23] = test: Post-emergence herbicidal activity against Amaranthus retroflexus assessed as inhibition at 37.5 g/hectare treated at two-leaf stage by green house assay; type: functional; procedure, shortened: as §2
Amaranthus retroflexus [24] = test: Post-emergence herbicidal activity against Amaranthus retroflexus assessed as inhibition at 75 g/hectare treated at two-leaf stage by green house assay; type: functional; procedure, shortened: as §2
Brassica juncea [25] = test: Post-emergence herbicidal activity against Brassica juncea assessed as inhibition at 75 g/hectare treated at two-leaf stage by green house assay; type: functional; procedure, shortened: as §2
Brassica juncea [26] = test: Post-emergence herbicidal activity against Brassica juncea assessed as inhibition at 37.5 g/hectare treated at two-leaf stage by green house assay; type: functional; procedure, shortened: as §2
Digitaria sanguinalis [27] = test: Post-emergence herbicidal activity against Digitaria sanguinalis (hairy crabgrass) assessed as inhibition at 75 g/hectare treated at one-leaf stage by green house assay; type: functional
Procedure, shortened: (§3)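 Monocot weeds were sprayed postemergence in the greenhouse at the one-leaf stage with diluted formulation solutions. Primary dose was 150 g ai/ha, with follow-up doses of 75 and 37.5 g ai/ha for selected compounds. Activity is scored as percent herbicidal damage compared with an untreated control.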

Digitaria sanguinalis [28] = test: Post-emergence herbicidal activity against Digitaria sanguinalis (hairy crabgrass) assessed as inhibition at 37.5 g/hectare treated at one-leaf stage by green house assay; type: functional; procedure, shortened: as §3
Setaria viridis [29] = test: Post-emergence herbicidal activity against Setaria viridis (green foxtail) assessed as inhibition at 75 g/hectare treated at one-leaf stage by green house assay; type: functional; procedure, shortened: as §3
Setaria viridis [30] = test: Post-emergence herbicidal activity against Setaria viridis (green foxtail) assessed as inhibition at 37.5 g/hectare treated at one-leaf stage by green house assay; type: functional; procedure, shortened: as §3
Echinochloa crus-galli [31] = test: Post-emergence herbicidal activity against Echinochloa crus-galli (barnyard grass) assessed as inhibition at 75 g/hectare treated at one-leaf stage by green house assay; type: functional; procedure, shortened: as §3
Echinochloa crus-galli [32] = test: Post-emergence herbicidal activity against Echinochloa crus-galli (barnyard grass) assessed as inhibition at 37.5 g/hectare treated at one-leaf stage by green house assay; type: functional; procedure, shortened: as §3
Eclipta prostrata [33] = test: Post-emergence herbicidal activity against Eclipta prostrata assessed as inhibition at 150 g/hectare treated at two-leaf stage by green house assay; type: functional; procedure, shortened: as §2
Amaranthus retroflexus [34] = test: Post-emergence herbicidal activity against Amaranthus retroflexus assessed as inhibition at 150 g/hectare treated at two-leaf stage by green house assay; type: functional; procedure, shortened: as §2
Brassica juncea [35] = test: Post-emergence herbicidal activity against Brassica juncea assessed as inhibition at 150 g/hectare treated at two-leaf stage by green house assay; type: functional; procedure, shortened: as §2
Abutilon theophrasti = test: Post-emergence herbicidal activity against Abutilon theophrasti (velvetleaf) assessed as inhibition at 150 g/hectare treated at two-leaf stage by green house assay; type: functional; procedure, shortened: as §2
Digitaria sanguinalis [36] = test: Post-emergence herbicidal activity against Digitaria sanguinalis (hairy crabgrass) assessed as inhibition at 150 g/hectare treated at one-leaf stage by green house assay; type: functional; procedure, shortened: as §3
Echinochloa crus-galli [37] = test: Post-emergence herbicidal activity against Echinochloa crus-galli (barnyard grass) assessed as inhibition at 150 g/hectare treated at one-leaf stage by green house assay; type: functional; procedure, shortened: as §3
Setaria viridis [38] = test: Post-emergence herbicidal activity against Setaria viridis (green foxtail) assessed as inhibition at 150 g/hectare treated at one-leaf stage by green house assay; type: functional; procedure, shortened: as §3

## CC1(C)COP(=O)(C(OC(=O)COc2ccc(Cl)cc2Cl)c2ccco2)OC1 (stereo not given)
Triticum aestivum
  inhibition (INH): 10%
Brassica napus
  inhibition at 150 g/ha: 40%
Gossypium hirsutum
  inhibition (INH): 30%
Glycine max
  inhibition (INH): 30%
Zea mays
  inhibition (INH): 0%
Oryza sativa
  inhibition (INH): 40%
Brassica juncea [1]
  inhibition at 75 g/ha: 90%
Chenopodium album [2]
  inhibition at 75 g/ha: 70%
[3]
  inhibition at 75 g/ha: 80%
Brassica oleracea [4]
  inhibition at 75 g/ha: 80%
Pontederia vaginalis [5]
  inhibition at 75 g/ha: 100%
Ammannia baccifera [6]
  inhibition at 75 g/ha: 100%
Radish [7]
  inhibition at 75 g/ha: 80%
Ipomoea nil [8]
  inhibition at 75 g/ha: 100%
[9]
  inhibition at 75 g/ha: 70%
Amaranthus retroflexus [10]
  inhibition at 75 g/ha: 70%
Brassica juncea [11]
  inhibition at 150 g/ha: 95%
Chenopodium album [12]
  inhibition at 150 g/ha: 80%
[13]
  inhibition at 150 g/ha: 95%
Brassica oleracea [14]
  inhibition at 150 g/ha: 85%
Pontederia vaginalis [15]
  inhibition at 150 g/ha: 100%
Ammannia baccifera [16]
  inhibition at 150 g/ha: 100%
Radish [17]
  inhibition at 150 g/ha: 85%
Ipomoea nil [18]
  inhibition at 150 g/ha: 100%
Amaranthus retroflexus [19]
  inhibition at 150 g/ha: 80%
[20]
  inhibition at 150 g/ha: 80%
Eclipta prostrata [21]
  inhibition at 75 g/ha: 62%
Eclipta prostrata [22]
  inhibition at 37.5 g/ha: 60%
Amaranthus retroflexus [23]
  inhibition at 37.5 g/ha: 50%
Amaranthus retroflexus [24]
  inhibition at 75 g/ha: 70%
Brassica juncea [25]
  inhibition at 75 g/ha: 90%
Brassica juncea [26]
  inhibition at 37.5 g/ha: 85%
Digitaria sanguinalis [27]
  inhibition at 75 g/ha: 0%
Digitaria sanguinalis [28]
  inhibition at 37.5 g/ha: 0%
Setaria viridis [29]
  inhibition at 75 g/ha: 0%
Setaria viridis [30]
  inhibition at 37.5 g/ha: 0%
Echinochloa crus-galli [31]
  inhibition at 75 g/ha: 0%
Echinochloa crus-galli [32]
  inhibition at 37.5 g/ha: 0%
Eclipta prostrata [33]
  inhibition at 150 g/ha: 80%
Amaranthus retroflexus [34]
  inhibition at 150 g/ha: 80%
Brassica juncea [35]
  inhibition at 150 g/ha: 95%
Abutilon theophrasti
  inhibition at 150 g/ha: 90%
Digitaria sanguinalis [36]
  inhibition at 150 g/ha: 40%
Echinochloa crus-galli [37]
  inhibition at 150 g/ha: 30%
Setaria viridis [38]
  inhibition at 150 g/ha: 30%

From ChEMBL document CHEMBL3044653, “Synthesis and herbicidal activity of 2-(substituted phenoxyacetoxy)alkyl-5,5-dimethyl-1,3,2-dioxaphosphinan-2-one” (J Agric Food Chem, 2012)
